Data from ChEMBL document CHEMBL1151733, “Pirinixic acid derivatives as novel dual inhibitors of microsomal prostaglandin E2 synthase-1 and 5-lipoxygenase” (J Med Chem, 2008).
The source made the active and inactive calls. The calls are words filed in the database; no cut-off is given here.

Columns and labels:
[1] = biological target: T1, Prostaglandin G/H synthase 2 (Homo sapiens, UniProt P35354); experiment: Inhibition of human recombinant COX2
T1 sequence (P35354 whole entry): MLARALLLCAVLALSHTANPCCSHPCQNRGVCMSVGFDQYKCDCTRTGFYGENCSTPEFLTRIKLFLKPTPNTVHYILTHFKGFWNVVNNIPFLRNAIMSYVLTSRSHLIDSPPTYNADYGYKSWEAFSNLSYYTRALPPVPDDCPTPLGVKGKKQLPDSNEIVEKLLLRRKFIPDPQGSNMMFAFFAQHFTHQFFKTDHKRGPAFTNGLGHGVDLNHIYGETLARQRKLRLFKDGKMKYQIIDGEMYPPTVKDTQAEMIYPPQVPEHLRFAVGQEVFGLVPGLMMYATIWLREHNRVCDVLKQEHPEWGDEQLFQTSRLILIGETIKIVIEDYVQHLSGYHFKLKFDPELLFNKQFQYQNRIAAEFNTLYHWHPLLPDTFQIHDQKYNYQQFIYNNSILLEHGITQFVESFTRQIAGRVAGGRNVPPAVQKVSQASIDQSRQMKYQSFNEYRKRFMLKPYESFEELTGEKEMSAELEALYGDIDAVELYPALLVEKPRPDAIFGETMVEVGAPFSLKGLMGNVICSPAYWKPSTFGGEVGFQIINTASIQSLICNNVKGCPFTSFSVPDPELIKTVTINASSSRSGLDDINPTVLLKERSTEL
In short: (§1)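 Ovine COX-1 (50 units) or human recombinant COX-2 (20 units) in 100 mM Tris pH 8 with 5 mM glutathione, 5 µM hemoglobin and 100 µM EDTA. Compound preincubation 5 min at 4 °C, then prewarming 60 s at 37 °C. AA added at 5 µM for COX-1 or 2 µM for COX-2, reacted 5 min at 37 °C. 12-HHT extracted and quantified by HPLC. Mean ± SE, n = 3.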

[2] = biological target: T2, Prostaglandin G/H synthase 1 (Ovis aries, UniProt P05979); experiment: Inhibition of ovine COX1; in short: as §1
T2 sequence (P05979 whole entry): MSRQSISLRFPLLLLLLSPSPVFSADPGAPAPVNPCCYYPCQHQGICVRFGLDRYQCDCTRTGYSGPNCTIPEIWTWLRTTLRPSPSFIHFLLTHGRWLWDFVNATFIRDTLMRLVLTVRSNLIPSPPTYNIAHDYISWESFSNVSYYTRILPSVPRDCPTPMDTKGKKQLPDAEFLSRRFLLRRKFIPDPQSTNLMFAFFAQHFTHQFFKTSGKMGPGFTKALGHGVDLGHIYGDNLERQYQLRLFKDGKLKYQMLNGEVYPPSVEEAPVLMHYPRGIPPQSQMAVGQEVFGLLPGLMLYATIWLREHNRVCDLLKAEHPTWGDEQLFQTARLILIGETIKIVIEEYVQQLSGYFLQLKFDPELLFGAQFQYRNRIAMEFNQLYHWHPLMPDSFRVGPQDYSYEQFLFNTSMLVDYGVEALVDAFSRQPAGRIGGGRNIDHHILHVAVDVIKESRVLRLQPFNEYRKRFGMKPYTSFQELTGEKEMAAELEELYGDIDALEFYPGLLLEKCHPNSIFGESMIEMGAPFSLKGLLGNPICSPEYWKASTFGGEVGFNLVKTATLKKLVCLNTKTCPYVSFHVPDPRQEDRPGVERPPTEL

[3] = biological target: T3, Prostaglandin E synthase (Homo sapiens) (UniProt O14684); experiment: Inhibition of PGES1 in human A549 cell microsome assessed as PGE2 formation at 10 uM by cell-free assay relative to control; set-up: scale not given: the % may be the effect or the level left
T3 sequence (whole entry): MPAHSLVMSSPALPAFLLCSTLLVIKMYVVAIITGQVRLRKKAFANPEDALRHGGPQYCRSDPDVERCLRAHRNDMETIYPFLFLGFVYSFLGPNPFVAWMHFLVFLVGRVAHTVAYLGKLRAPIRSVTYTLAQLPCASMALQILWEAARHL
In short: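 Microsomes from A549 cells grown with IL-1β (1 ng/mL, 72 h), diluted in 0.1 M potassium phosphate pH 7.4 with 2.5 mM glutathione. Compound or DMSO added 15 min before PGH₂ (20 µM final). Reaction ran 1 min at 4 °C and was stopped with FeCl₂/citric acid. PGE₂ isolated by C18 SPE, then RP-HPLC with UV at 195 nm against 11β-PGE₂ internal standard.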

[4] = biological target: T4, Polyunsaturated fatty acid 5-lipoxygenase (Homo sapiens) (UniProt P09917); experiment: Inhibition of 5-LO in human PMNL cells at 10 uM relative to control; format: cell-based; set-up: scale not given: the % may be the effect or the level left
T4 sequence (whole entry): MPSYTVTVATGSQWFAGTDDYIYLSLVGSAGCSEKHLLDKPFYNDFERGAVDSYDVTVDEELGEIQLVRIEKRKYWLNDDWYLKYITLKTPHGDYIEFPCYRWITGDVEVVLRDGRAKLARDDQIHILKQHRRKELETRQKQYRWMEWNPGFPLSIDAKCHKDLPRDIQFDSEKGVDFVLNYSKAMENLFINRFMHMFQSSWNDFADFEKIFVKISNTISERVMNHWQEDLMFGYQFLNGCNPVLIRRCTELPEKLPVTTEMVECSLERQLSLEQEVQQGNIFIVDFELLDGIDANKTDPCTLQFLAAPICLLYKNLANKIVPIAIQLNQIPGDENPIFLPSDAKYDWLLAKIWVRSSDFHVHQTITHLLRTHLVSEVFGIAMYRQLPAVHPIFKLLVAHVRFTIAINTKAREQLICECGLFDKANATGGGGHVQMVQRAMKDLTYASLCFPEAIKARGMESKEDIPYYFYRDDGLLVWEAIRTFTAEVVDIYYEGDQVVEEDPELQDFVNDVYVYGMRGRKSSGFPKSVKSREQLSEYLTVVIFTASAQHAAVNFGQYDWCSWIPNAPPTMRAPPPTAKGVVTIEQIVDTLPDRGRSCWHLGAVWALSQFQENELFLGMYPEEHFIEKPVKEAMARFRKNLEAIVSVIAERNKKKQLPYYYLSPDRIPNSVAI
In short: (§2)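 Freshly isolated human PMNL from leukocyte concentrates of healthy donors, 5 × 10⁶ cells/mL in PBS pH 7.4 with 1 mg/mL glucose and 1 mM CaCl₂. Preincubated with compound 15 min at RT, then stimulated with 2.5 µM A23187 plus 20 µM AA for 10 min at 37 °C. Stopped with methanol; LTB₄, its all-trans isomers and 5-H(P)ETE quantified by HPLC with PGB₁ internal standard.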

[5] = biological target: T5, Polyunsaturated fatty acid 5-lipoxygenase (Homo sapiens, UniProt P09917); experiment: Inhibition of 5-LO in PMNL cells; format: cell-based; in short: as §2
T5 sequence (P09917 whole entry): T4 sequence (whole entry)

[6] = biological target: T6, Prostaglandin G/H synthase 1 (Ovis aries) (UniProt P05979); experiment: Inhibition of ovine COX1 assessed as remaining activity at 10 uM relative to control; in short: as §1
T6 sequence (whole entry): T2 sequence (P05979 whole entry)

[7] = biological target: T5, Polyunsaturated fatty acid 5-lipoxygenase; experiment: Inhibition of human recombinant 5-LO expressed in Escherichia coli by cell-free assay
In short: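 Human 5-LO expressed in E. coli MV1190 (pT3-5LO) at 27 °C, partially purified from the 100000g lysate supernatant. Held in PBS pH 7.4 with 1 mM EDTA and 1 mM ATP with compound for 10 min at 4 °C, warmed 30 s at 37 °C, then started with 2 mM CaCl₂ plus 20 µM AA. After 10 min at 37 °C, stopped with cold methanol; products measured by HPLC.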

[8] = biological target: T7, Prostaglandin G/H synthase 2 (Homo sapiens) (UniProt P35354); experiment: Inhibition of human recombinant COX2 assessed as remaining activity at 10 uM relative to control; in short: as §1
T7 sequence (whole entry): T1 sequence (P35354 whole entry)

Cc1cccc(Nc2cc(Cl)nc(SCC(=O)O)n2)c1C [PIRINIXIC ACID]
IC50 [1]: > 10 µM | IC50 [2]: > 10 µM | Activity [3]: inactive

Cc1cccc(Nc2cc(Cl)nc(SC(C(=O)O)c3ccccc3)n2)c1C (stereo not given)
IC50 [1]: > 10 µM | IC50 [2]: > 10 µM | Activity [3]: 74.6%

CC(=O)N(O)C/C=C/c1cccc(Oc2ccccc2)c1
IC50 [1]: > 10 µM | IC50 [2]: > 10 µM | Activity [3]: inactive

CCCCCCC(Sc1nc(Cl)cc(NCc2ccc(-c3ccccc3)cc2)n1)C(=O)OCC (stereo not given)
IC50 [1]: > 10 µM | Activity [4]: 80.2% | IC50 [2]: > 10 µM | Activity [3]: inactive

Cc1cccc(Nc2cc(Cl)nc(SC(C)(C)C(=O)O)n2)c1C
IC50 [1]: > 10 µM | IC50 [2]: > 10 µM | Activity [3]: 83.8%

CCCCCCCCC(Sc1nc(Cl)cc(Nc2cccc(C)c2C)n1)C(=O)O (stereo not given)
IC50 [1]: > 10 µM | Activity [4]: 7% | IC50 [2]: > 10 µM | Activity [3]: 29.8%

Cc1cccc(Nc2cc(Cl)nc(SC(C)C(=O)O)n2)c1C (stereo not given)
IC50 [1]: > 10 µM | IC50 [2]: > 10 µM | Activity [3]: inactive

CCCCCCC(Sc1nc(Cl)cc(Oc2ccc3ncccc3c2)n1)C(=O)O (stereo not given)
IC50 [1]: > 10 µM | IC50 [2]: > 10 µM | Activity [3]: 67.4%

CCCCCCC(Sc1nc(Cl)cc(NCc2ccc(-c3ccccc3)cc2)n1)C(=O)O (stereo not given)
IC50 [5]: 1 µM | Activity [6]: 67.3% | IC50 [1]: > 10 µM | Activity [4]: 3% | IC50 [2]: > 10 µM | Activity [3]: 21.8% | IC50 [7]: 2 µM | Activity [8]: 61.3%

CCCCCCC(Sc1nc(Cl)cc(NCc2ccc3ncccc3c2)n1)C(=O)O (stereo not given)
IC50 [1]: > 10 µM | IC50 [2]: > 10 µM | Activity [3]: 85.7%

CCCCC(Sc1nc(Cl)cc(Nc2cccc(C)c2C)n1)C(=O)O (stereo not given)
IC50 [1]: > 10 µM | IC50 [2]: > 10 µM | Activity [3]: inactive

CCCCC(Sc1nc(OCCc2ccccc2)cc(OCCc2ccccc2)n1)C(=O)OCC (stereo not given)
IC50 [1]: > 10 µM | Activity [4]: 80.1% | IC50 [2]: > 10 µM | Activity [3]: inactive

CCCCCCC(Sc1nc(Cl)cc(Nc2ccc3ncccc3c2)n1)C(=O)O (stereo not given)
IC50 [1]: > 10 µM | IC50 [2]: > 10 µM | Activity [3]: 59%

CCCCC(Sc1nc(OCCc2ccccc2)cc(OCCc2ccccc2)n1)C(=O)O (stereo not given)
IC50 [1]: > 10 µM | Activity [4]: 2.7% | IC50 [2]: > 10 µM | Activity [3]: 43.1%

CCCCCCC(Sc1nc(Cl)cc(NCCc2ccccc2)n1)C(=O)O (stereo not given)
IC50 [1]: > 10 µM | Activity [4]: 16.1% | IC50 [2]: > 10 µM | Activity [3]: 70%

CCCCCC[C@@H](Sc1nc(Cl)cc(Nc2ccc(-c3ccc(C#N)cc3)cc2)n1)C(=O)O
IC50 [1]: > 10 µM | Activity [4]: 2.8% | IC50 [2]: > 10 µM | Activity [3]: 36.8% | IC50 [7]: 0.8 µM

CCCCCCC(Sc1nc(Cl)cc(NCCOc2ccccc2)n1)C(=O)OCC (stereo not given)
IC50 [1]: > 10 µM | Activity [4]: 37.1% | IC50 [2]: > 10 µM | Activity [3]: 80.7%

Cc1cccc(Nc2cc(Cl)nc(SC(C(=O)O)c3cccc4ccccc34)n2)c1C (stereo not given)
IC50 [5]: 5 µM | Activity [6]: 42.2% | Activity [4]: 16.8% | Activity [8]: 32.5%

CCCCCCC(Sc1nc(Cl)cc(Nc2cccc(C)c2C)n1)C(=O)OCC (stereo not given)
IC50 [1]: > 10 µM | IC50 [2]: > 10 µM | Activity [3]: inactive

O=C(O)CSc1nc(OCCc2ccccc2)cc(OCCc2ccccc2)n1
IC50 [1]: > 10 µM | Activity [4]: 40.6% | IC50 [2]: > 10 µM | Activity [3]: 66.4%

CCCCCCC(Sc1nc(Cl)cc(NCCOc2ccccc2)n1)C(=O)O (stereo not given)
IC50 [1]: > 10 µM | Activity [4]: 28% | IC50 [2]: > 10 µM | Activity [3]: 79.9%

CCCCCCC(Sc1nc(Cl)cc(Nc2cccc(C)c2C)n1)C(=O)O (stereo not given)
Activity [6]: 75.2% | IC50 [1]: > 10 µM | IC50 [2]: > 10 µM | Activity [3]: 31.9% | IC50 [7]: 6.5 µM | Activity [8]: 62%

CCCCCCC(Sc1nc(Cl)cc(Nc2cc(OCC(F)(F)F)cc(OCC(F)(F)F)c2)n1)C(=O)O (stereo not given)
IC50 [5]: 1.5 µM | Activity [6]: 40% | Activity [4]: 8% | IC50 [7]: 3 µM | Activity [8]: 70.4%

CCCCCC[C@H](Sc1nc(Cl)cc(Nc2ccc(-c3ccc(C#N)cc3)cc2)n1)C(=O)O
IC50 [1]: > 10 µM | Activity [4]: 2.8% | IC50 [2]: > 10 µM | Activity [3]: 23% | IC50 [7]: 1.5 µM
